# Activity calls are given as the source filed them.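 The calls were made as follows: active = fold change in liver X receptor activation above 2; inactive = the rest.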
# Biological target: Oxysterols receptor LXR-beta (Homo sapiens) (UniProt P55055)
# Assay: activation of LXR ligand-binding domain – cell-based, luminescence, single concentration, powder samples, selectivity assay for RORA inverse agonist project, late-stage follow-up (AID 463143)
# Settings: HEK293T GAL4-LXR LBD luciferase reporter, 18-24 h; at 10 µM; hits give high values
# Method in brief: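 Assay system: HEK293T cells carrying GAL4-LXR ligand-binding-domain fusion plus UAS-luciferase reporter. Compound: single nominal dose of 10 µM per compound. Incubation: 20 h compound exposure after replating from 24 h transfection. Measured by: luminescence. Read-out basis: fold change versus DMSO vehicle. Control set: DMSO-treated cells as vehicle reference. Repeats: six replicates.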
# Chain of Oxysterols receptor LXR-beta (Homo sapiens) (P55055 whole entry, looked up, the tested form may be a part): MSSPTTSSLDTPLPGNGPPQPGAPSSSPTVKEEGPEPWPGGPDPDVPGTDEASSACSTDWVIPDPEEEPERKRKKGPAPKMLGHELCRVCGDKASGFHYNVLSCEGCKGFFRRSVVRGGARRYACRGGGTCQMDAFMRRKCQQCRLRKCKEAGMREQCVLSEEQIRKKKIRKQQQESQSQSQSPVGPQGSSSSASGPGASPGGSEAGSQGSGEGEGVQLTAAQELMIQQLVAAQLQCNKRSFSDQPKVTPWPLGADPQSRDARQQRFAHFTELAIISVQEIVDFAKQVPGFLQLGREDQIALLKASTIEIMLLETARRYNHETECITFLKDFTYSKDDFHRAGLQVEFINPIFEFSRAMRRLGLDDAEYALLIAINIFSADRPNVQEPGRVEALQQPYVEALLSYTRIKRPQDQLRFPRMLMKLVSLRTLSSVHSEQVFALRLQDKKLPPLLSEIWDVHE
row,SMILES,fold change
1,O=C(Nc1ccc(C(O)(C(F)(F)F)C(F)(F)F)cc1)c1ccc(F)cc1F,1.39 (inactive)
2,O=C(Nc1ccc(C(O)(C(F)(F)F)C(F)(F)F)cc1)c1ccc(Cl)cc1,1.15 (inactive)
3,O=C(Nc1ccc(C(O)(C(F)(F)F)C(F)(F)F)cc1)c1c(F)cccc1F,0.937 (inactive)

# Further lines, results first:
row,fold change,SMILES
1,1.39 (inactive),O=S(=O)(Nc1ccc(C(O)(C(F)(F)F)C(F)(F)F)cc1)c1cccs1
2,1.04 (inactive),O=C(Nc1ccc(C(O)(C(F)(F)F)C(F)(F)F)cc1)c1ccc(F)cc1Cl
3,0.958 (inactive),O=C(Nc1ccc(C(O)(C(F)(F)F)C(F)(F)F)cc1)c1ccccc1C(F)(F)F

# — PubChem BioAssay AID463143 (The Scripps Research Institute Molecular Screening Center, 2010)
